LANA DNA inh – inhibitors of KSHV C-LANA binding to DNA, primary screen, biochemical, fluorescence polarization, FAM-LBS DNA, MBP-C-LANA, single point; 340,000 tested, 0.078% active; Kaposi's sarcoma herpesvirus LANA C-terminal domain (residues 932-1162) DNA binding; inhibition, % at 9 µM;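 active = highest replicate inhibition at or above 60% at 9 µM, even if other replicates fall short; inactive = all replicates below 60% inhibition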
CAL PDZ FP-1 – untagged CAL PDZ binding inhibitors, primary screen, biochemical, fluorescence polarization, HTS; purified CAL PDZ, TMR-peptide fluorescence polarization, 1 h; inhibition, % at 24.9 µM; 300,000 tested, 0.92% active; Golgi-associated PDZ and coiled-coil motif-containing protein (Homo sapiens), Q9HD26;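 active = mean inhibition of at least 30% with at least half of replicates also reaching 30%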
miR-122 sensor – miR-122 Renilla sensor signal increase in Huh7, primary screen, miR-122 inhibitor project, cell-based, single point, plate reader; Huh7 miR-122 Renilla luciferase sensor, 48 h; neutral wells = 0, positive control = 100; AID 602342, 2012; activation (reporter increase), % at 12.5 µM; 340,000 tested, 0.3% active;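 active = mean replicate activation score at least 90 and every replicate individually at or above 90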;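 also: higher luciferase means less miR-122 activity so hits act as miR-122 inhibitors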
Keap1-Nrf2 PPI – Keap1-Nrf2 protein-protein interaction inhibitors, primary screen, biochemical, fluorescence polarization, single point; Kelch-like ECH-associated protein 1 (Homo sapiens), Q14145; Keap1 Kelch-Nrf2 peptide fluorescence polarization, 1536-well; inhibition, % at 9.4 µM; 340,000 tested, 0.15% active; AID 504523, 2011; in the data active = inhibition above about 12%;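 also: human Keap1 Kelch domain with fluorescein labeled Nrf2 9mer peptide probe; higher means more block of Keap1 binding to Nrf2 peptide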
Target sequence (Q14145 whole entry, looked up, the tested form may be a part): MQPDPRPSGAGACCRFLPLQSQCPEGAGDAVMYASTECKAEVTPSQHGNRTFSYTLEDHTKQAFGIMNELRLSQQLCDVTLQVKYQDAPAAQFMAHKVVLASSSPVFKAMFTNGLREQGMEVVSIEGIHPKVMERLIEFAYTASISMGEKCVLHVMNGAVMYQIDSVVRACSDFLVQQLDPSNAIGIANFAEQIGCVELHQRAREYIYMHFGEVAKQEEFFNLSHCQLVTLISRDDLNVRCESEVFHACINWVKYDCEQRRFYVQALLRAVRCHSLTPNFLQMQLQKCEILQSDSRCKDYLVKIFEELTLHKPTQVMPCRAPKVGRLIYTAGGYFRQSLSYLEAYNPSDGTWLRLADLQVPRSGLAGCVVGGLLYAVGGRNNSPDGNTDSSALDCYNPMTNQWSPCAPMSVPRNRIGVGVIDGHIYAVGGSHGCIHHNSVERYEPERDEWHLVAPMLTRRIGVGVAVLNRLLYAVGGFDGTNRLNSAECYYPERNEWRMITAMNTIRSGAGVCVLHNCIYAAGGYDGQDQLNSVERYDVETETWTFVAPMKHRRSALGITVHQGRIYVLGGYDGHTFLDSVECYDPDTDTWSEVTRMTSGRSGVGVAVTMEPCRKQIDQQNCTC
CAL PDZ FP-2 – CAL PDZ peptide-binding inhibitors, primary screen, biochemical, fluorescence polarization, Cer-tagged CAL PDZ, HTS | Golgi-associated PDZ and coiled-coil motif-containing protein (Homo sapiens), Q9HD26 | purified CAL PDZ, TMR-peptide fluorescence polarization, 1 h | inhibition, % at 20 µM | 330,000 tested, 0.02% active | AID 504414, 2011;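 active = highest replicate inhibition of at least 40%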
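System: purified tagged CAL PDZ domain construct (CerCALP). Schedule: 1 h incubation at room temperature before polarization reading. Medium: 25 mM sodium phosphate pH 7.4, 150 mM NaCl, TCEP, IgG, Thesit. Read-out: percent inhibition from loss of millipolarization. Measured by: FP readout, S and P plane fluorescence. Probe or stimulus: fluorescent TMR peptide probe.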
Each line names hits and unclear results; the compound was inactive in the other large screens. Only some compounds are listed: those with a hit (about 1.1% of all), similar ones and a draw of the others.

Cc1cc(C)n(Cc2ccc(C(=O)O)cc2)n1	none (no result: miR-122 sensor)
CC(C)(C)NC(=O)C1CC1(c1ccccc1)c1ccccc1 (configuration not stated)	CAL PDZ FP-1 45.6 (no result: miR-122 sensor, CAL PDZ FP-2)
C[C@H]1CN([C@@H](C)CO)C(=O)c2cc(C#CCN(C)C)cnc2O[C@@H]1CN(C)C(=O)CN1CCOCC1	none (no result: LANA DNA inh, CAL PDZ FP-1, Keap1-Nrf2 PPI, CAL PDZ FP-2)
Cc1ccc(Cn2ccc(NC(=O)c3cc(-c4ccccc4)on3)n2)cc1	none
C[C@@H]1CN([C@@H](C)CO)C(=O)c2cccc(NS(=O)(=O)c3ccc(Cl)cc3)c2O[C@@H]1CN(C)S(=O)(=O)c1cn(C)cn1	none (no result: LANA DNA inh, CAL PDZ FP-1, Keap1-Nrf2 PPI, CAL PDZ FP-2)
CCCNC(=O)N1[C@H](CO)[C@@H]2c3ccccc3N(C(=O)c3ccccc3)C[C@@H]21	none (no result: LANA DNA inh, CAL PDZ FP-1, Keap1-Nrf2 PPI, CAL PDZ FP-2)
CCN1[C@@H]2c3ccc(-c4ccncc4)c(=O)n3C[C@@H]2[C@@H](CO)[C@@H]1C(=O)NCc1ccccc1	none (no result: LANA DNA inh, CAL PDZ FP-1, Keap1-Nrf2 PPI, CAL PDZ FP-2)
CCc1nnc(NC(=O)CSc2nc(-c3ccc(OC)cc3)ns2)s1	CAL PDZ FP-1 51.2
CSC(=NCc1ccc(F)cc1)NS(=O)(=O)c1cccs1	none (no result: miR-122 sensor)
O=[N+]([O-])c1ccc(N2CCCC2)cc1NC1CC1	CAL PDZ FP-1 35.6
COC(=O)c1ccc(Cn2nc(C)cc2C)cc1	CAL PDZ FP-1 112.1 (no result: CAL PDZ FP-2)
CCNC(=O)Nc1ccc2c(c1)C(=O)N(C)[C@@H]1CC[C@@H](CC(=O)NC3CCCCC3)O[C@@H]1CO2	none (no result: LANA DNA inh, CAL PDZ FP-1, Keap1-Nrf2 PPI, CAL PDZ FP-2)
COc1ccc(-c2nsc(SCC(=O)Nc3cc(C)on3)n2)cc1	none
COc1ccccc1NC(=O)C(=O)N/N=C(\C)CC(=O)Nc1ccccc1C(F)(F)F	CAL PDZ FP-1 44.4 (no result: miR-122 sensor)
Cc1ccc(C)c(NC(=S)NCCN(C2CCCCC2)C2CCCC2)c1	CAL PDZ FP-1 64.8
O=C(Nc1cccc([N+](=O)[O-])c1)c1ccc(N2CCCC2=O)cc1	CAL PDZ FP-1 68.9 (no result: miR-122 sensor)
CS/C(=N\S(=O)(=O)c1ccc(N)cc1)NS(=O)(=O)c1cccs1	LANA DNA inh 112.6
O=C(Nc1ccncc1)c1ccc(N2CCCC2=O)cc1	none (no result: miR-122 sensor)
Cc1ccc(SCCNC(=S)Nc2cc(C)ccc2C)cc1	none
COc1ccc(S(=O)(=O)Nc2ccc3c(c2)C(=O)N([C@H](C)CO)C[C@@H](C)[C@H](CN(C)C(=O)NC(C)C)O3)cc1	none (no result: LANA DNA inh, CAL PDZ FP-1, Keap1-Nrf2 PPI, CAL PDZ FP-2)
COCCNC(=O)C[C@H]1CC[C@H](NC(=O)NC2CCCC2)[C@@H](CO)O1	none (no result: LANA DNA inh, CAL PDZ FP-1, Keap1-Nrf2 PPI, CAL PDZ FP-2)
Cc1nn(CC(=O)N2CC(=O)Nc3ccccc32)c(C)c1[N+](=O)[O-]	CAL PDZ FP-1 63.1
CC(C)C(=O)NNC(=O)C1CC1(c1ccccc1)c1ccccc1 (configuration not stated)	none
CN(C)S(=O)(=O)N1CCN(c2ccc([N+](=O)[O-])c(NC3CC3)c2)CC1	none
c1ccc2nc(N3CCOCC3)c(N3CCCC3)nc2c1	CAL PDZ FP-1 70.7
CN1c2ccc(C3=CCCCC3)cc2[C@H]2[C@H](CCN2C(=O)Cc2ccccn2)[C@@H]1CO	none (no result: LANA DNA inh, CAL PDZ FP-1, Keap1-Nrf2 PPI, CAL PDZ FP-2)
CCC(=NC)C1=C(O)CC(c2ccccc2)CC1=O (configuration not stated)	CAL PDZ FP-1 70.7 (no result: CAL PDZ FP-2)
COc1ccc(-c2csc(NC(=O)CSc3nc(C)nc4sc(C(=O)O)c(C)c34)n2)cc1	LANA DNA inh 102.7
COC(=O)c1sc2nc(C)nc(SCC(=O)C(C)(C)C)c2c1C	CAL PDZ FP-1 43.0 (no result: miR-122 sensor)
C[C@H]1CN([C@@H](C)CO)S(=O)(=O)c2ccc(C#CC3CC3)cc2O[C@H]1CN(C)S(C)(=O)=O	none (no result: LANA DNA inh, CAL PDZ FP-1, Keap1-Nrf2 PPI, CAL PDZ FP-2)
COc1cc(N)ccc1Cc1ccc(N)cc1OC	CAL PDZ FP-1 55.8 (no result: CAL PDZ FP-2)
C[C@@H]1CN([C@H](C)CO)S(=O)(=O)c2ccc(C3=CCCC3)cc2O[C@H]1CN(C)Cc1ccccn1	none (no result: LANA DNA inh, CAL PDZ FP-1, Keap1-Nrf2 PPI, CAL PDZ FP-2)
CCOC(=O)C1=C(C)NC2=C(C(=O)CC(c3cccs3)C2)C1c1cccs1 (configuration not stated)	miR-122 sensor 94.6 (no result: CAL PDZ FP-1)
COc1cccc(-c2cc(C(=O)Nc3ccn(Cc4ccc(C)cc4)n3)no2)c1	CAL PDZ FP-1 38.1 (no result: CAL PDZ FP-2)
